Consider one compound from ChEMBL document CHEMBL4138058, “Design and synthesis of novel selective estrogen receptor degradation inducers based on the diphenylheptane skeleton” (Medchemcomm, 2017).

Common to all, as to format: cell-based
Series [1] deals with T1, Aryl hydrocarbon receptor (Homo sapiens, UniProt P35869).
T1 sequence (P35869 whole entry): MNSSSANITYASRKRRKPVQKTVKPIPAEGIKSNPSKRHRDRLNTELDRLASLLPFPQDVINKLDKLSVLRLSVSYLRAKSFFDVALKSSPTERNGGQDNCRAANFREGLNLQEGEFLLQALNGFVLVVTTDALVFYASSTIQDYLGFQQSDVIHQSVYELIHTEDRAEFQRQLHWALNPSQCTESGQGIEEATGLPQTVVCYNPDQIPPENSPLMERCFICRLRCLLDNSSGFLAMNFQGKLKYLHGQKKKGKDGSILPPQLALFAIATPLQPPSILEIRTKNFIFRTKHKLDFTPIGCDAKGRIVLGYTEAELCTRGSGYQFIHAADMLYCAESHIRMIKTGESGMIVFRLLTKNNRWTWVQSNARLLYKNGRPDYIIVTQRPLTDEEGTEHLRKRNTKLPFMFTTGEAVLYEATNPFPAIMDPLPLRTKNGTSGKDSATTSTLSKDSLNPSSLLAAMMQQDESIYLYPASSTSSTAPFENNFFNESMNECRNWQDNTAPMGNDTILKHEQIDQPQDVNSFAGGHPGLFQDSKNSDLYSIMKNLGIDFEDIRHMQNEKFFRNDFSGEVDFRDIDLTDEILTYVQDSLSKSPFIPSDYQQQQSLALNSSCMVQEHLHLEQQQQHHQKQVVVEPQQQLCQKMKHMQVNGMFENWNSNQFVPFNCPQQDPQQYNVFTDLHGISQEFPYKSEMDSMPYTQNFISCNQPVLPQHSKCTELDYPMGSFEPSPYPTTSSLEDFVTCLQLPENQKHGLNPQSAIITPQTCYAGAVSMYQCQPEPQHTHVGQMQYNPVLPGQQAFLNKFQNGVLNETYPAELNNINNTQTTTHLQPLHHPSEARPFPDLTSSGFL
Briefly: Downregulation of AhR expression in human MCF7 cells at 1 uM after 6 hrs by Western blot method relative to lamin B. The conditions noted are these: mcf7, 6 h. The method, boiled down: (§1)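 MCF-7 cells kept in DMEM with 10% FBS, kanamycin and 10 μg/mL insulin, then exposed to compounds for 6 h. Lysates made in SDS buffer (0.1 M Tris-HCl pH 8.0, 10% glycerol, 1% SDS), boiled, BCA-normalized and run on SDS-PAGE. Blots probed with anti-ERα, AR, AhR or VDR and β-actin or lamin B. Chemiluminescence quantified as target/loading-protein ratio; means ± S.E., n=3.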

The target of series [2] is T2, Vitamin D3 receptor (Homo sapiens) (UniProt P11473).
T2 sequence (whole entry): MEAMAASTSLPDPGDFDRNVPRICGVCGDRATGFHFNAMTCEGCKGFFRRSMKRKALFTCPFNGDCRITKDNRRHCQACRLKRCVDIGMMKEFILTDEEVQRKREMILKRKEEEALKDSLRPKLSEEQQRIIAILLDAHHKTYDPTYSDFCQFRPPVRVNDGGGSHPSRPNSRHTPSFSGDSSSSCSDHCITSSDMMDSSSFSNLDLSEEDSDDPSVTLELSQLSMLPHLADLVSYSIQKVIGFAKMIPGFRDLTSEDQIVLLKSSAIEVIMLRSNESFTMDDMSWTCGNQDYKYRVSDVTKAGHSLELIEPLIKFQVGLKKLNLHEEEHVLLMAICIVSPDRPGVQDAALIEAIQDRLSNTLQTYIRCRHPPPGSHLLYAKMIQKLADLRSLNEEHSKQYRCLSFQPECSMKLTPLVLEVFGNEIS
The series can be described thus: Downregulation of VDR expression in human MCF7 cells at 3 uM after 6 hrs by Western blot method relative to lamin B. The method, boiled down: as §1
(In general: A western blot detects proteins with antibodies after separation by electrophoresis.)

For series [3], the target named is T3, Androgen receptor (Homo sapiens) (UniProt P10275).
T3 sequence (whole entry): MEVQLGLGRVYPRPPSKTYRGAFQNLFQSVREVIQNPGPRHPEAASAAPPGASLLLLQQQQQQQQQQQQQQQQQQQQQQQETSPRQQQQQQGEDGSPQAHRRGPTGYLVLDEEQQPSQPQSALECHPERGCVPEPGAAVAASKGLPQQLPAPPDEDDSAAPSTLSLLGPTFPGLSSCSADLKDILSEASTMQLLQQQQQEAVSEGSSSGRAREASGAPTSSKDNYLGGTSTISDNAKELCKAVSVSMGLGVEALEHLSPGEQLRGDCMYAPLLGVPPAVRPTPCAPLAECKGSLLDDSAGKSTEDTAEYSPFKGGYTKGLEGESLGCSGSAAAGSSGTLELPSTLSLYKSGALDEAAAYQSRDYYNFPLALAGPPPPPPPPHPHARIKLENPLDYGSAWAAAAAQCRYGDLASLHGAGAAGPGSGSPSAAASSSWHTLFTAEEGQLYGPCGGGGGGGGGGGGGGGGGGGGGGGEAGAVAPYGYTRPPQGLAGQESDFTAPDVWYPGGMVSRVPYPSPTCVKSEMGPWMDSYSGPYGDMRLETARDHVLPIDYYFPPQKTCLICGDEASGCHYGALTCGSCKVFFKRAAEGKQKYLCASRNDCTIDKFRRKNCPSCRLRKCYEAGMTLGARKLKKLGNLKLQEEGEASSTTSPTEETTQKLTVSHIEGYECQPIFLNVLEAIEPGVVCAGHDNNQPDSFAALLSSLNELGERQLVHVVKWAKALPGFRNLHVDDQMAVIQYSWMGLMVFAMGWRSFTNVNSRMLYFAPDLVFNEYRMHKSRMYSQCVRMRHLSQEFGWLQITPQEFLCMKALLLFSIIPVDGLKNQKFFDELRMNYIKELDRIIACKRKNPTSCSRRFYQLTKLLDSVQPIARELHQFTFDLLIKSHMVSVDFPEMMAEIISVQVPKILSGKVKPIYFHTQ
The series can be described thus: Downregulation of androgen receptor expression in human MCF7 cells at 10 uM after 6 hrs in presence of proteasome inhibitor MG132 by Western blot method relative to lamin B. The method, boiled down: as §1

The target of series [4] is T2, Vitamin D3 receptor (Homo sapiens). The series can be described thus: Downregulation of VDR expression in human MCF7 cells at 10 uM after 6 hrs in presence of proteasome inhibitor MG132 by Western blot method relative to lamin B. Summed up: as §1
Series [5] has as its target T1, Aryl hydrocarbon receptor. The series can be described thus: Downregulation of AhR expression in human MCF7 cells at 10 uM after 6 hrs in presence of proteasome inhibitor MG132 by Western blot method relative to lamin B. The note with it: mcf7, 6 h. Summed up: as §1

SMILES strings stand for the structures.

Consider `CCCCCCCCCCNCCOc1ccc(C(CCC)(CCC)c2ccc(O)c(C)c2)cc1C`, for which the Activity is 87% in series [1]; 99% in series [2]; 77% in series [3]; 86% in series [4]; 107% in series [5].
